Where a SMILES comes first, the peptide text is derived from it. [ ]: non-standard residue; d: D form.
Molecular target: wild type rat secretin receptor (Rattus norvegicus, UniProt P23811)
Assay: cAMP responses in secretin receptor-bearing CHO-SecR cells
Assay type: cell-based
Conditions: for agonist (biological) activity at the secretin receptor, in words: cAMP responses in CHO-SecR cells, relative to maximal response to secretin
Procedure, shortened: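 CHO cells stably expressing wild-type rat secretin receptor, grown 48 h at ~8,000 cells/well, washed twice in PBS, then stimulated 30 min at 37 °C with increasing test-compound concentrations in Krebs-Ringers/HEPES pH 7.4 with 0.2% BSA, 0.1% bacitracin and 1 mM IBMX. Lysis in 6% ice-cold perchloric acid, neutralised to pH 6, cAMP by LANCE. Normalised to maximal secretin response; three experiments in duplicate.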

Sequence of wild type rat secretin receptor (P23811 26-449): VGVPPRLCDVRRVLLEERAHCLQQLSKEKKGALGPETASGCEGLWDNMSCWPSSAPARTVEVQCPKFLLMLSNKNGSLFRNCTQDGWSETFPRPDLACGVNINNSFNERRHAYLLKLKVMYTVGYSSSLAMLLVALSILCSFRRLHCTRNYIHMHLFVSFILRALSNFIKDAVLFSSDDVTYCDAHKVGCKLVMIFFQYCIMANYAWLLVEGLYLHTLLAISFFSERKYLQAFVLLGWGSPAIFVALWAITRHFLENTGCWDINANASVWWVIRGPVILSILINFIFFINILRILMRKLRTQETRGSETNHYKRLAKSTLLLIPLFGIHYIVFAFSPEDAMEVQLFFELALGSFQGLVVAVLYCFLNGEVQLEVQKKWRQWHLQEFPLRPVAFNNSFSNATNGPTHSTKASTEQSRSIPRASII

SMILES | EC50 [µM] | agonist (biological) activity at the secretin receptor, in words
O=C(O)C[C@@H]1NC(=O)[C@H](Cc2c[nH]c3ccccc23)NC(=O)[C@H](CC(=O)O)NC(=O)[C@H](Cc2c[nH]c3ccccc23)NC(=O)[C@@H](CC(=O)O)NC(=O)[C@H](Cc2c[nH]c3ccccc23)NC1=O [c[WDWDWd]] (cyclo(DWDW[dD]W)) | 11.7 ± 3 | 
C[C@@H]1NC(=O)[C@H](C)NC(=O)[C@@H](C)NC(=O)[C@H](C)NC(=O)[C@H](CC(=O)O)NC(=O)[C@H](Cc2c[nH]c3ccccc23)NC1=O [c[AAWDAa]] (cyclo(AAWDA[dA])) | 23 ± 5.3 | full agonist activity
C[C@@H]1NC(=O)[C@H](C)NC(=O)[C@H](CC(=O)O)NC(=O)[C@H](Cc2c[nH]c3ccccc23)NC(=O)[C@H](C)NC(=O)[C@@H](C)NC1=O [c[AWDAAa]] (cyclo(AA[dA]AWD)) | 21 ± 4.2 | full agonist activity

— paper PMC2872052 (Peptides, 2010)
